The record followed here is PubChem BioAssay.

Values without a mark were called inactive. Inconclusive results are not listed. The source made the active and inactive calls.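 How the source made its calls, unless noted: active means viability increase at or above a cutoff of the median across tested compounds plus 3 SD (cut at about 8.5% in these data, passing the limit was not always enough); inconclusive means some gains above the cutoff, reason not given; inactive means the rest.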

Experiment [1] is described as follows: S. cerevisiae growth inhibition in permissive medium (OD615), pilot counter-assay for S. cerevisiae lifespan shortening project, permissive growth control (AID 705;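 active means growth inhibition above 25% in both replicates, a cutoff set 3 SD above the mean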). Particulars: OD615, 24 h, at 10 µM, active compounds read high. The procedure, abridged:
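Test system: Saccharomyces cerevisiae strain carrying genetically modified DeaD replicative-lifespan system; buffer or medium: SC raffinose/galactose permissive medium; dosing: one dose 10 µM, DMSO 0.25% final; times: 24 h exposure, 30 °C; measured by: OD at 615 nm; read-out basis: growth inhibition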

A short description of experiment [2]: S. cerevisiae growth inhibition in restrictive medium, OD615, pilot screen, restrictive growth control, yeast lifespan reduction project (AID 706;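 active means growth inhibition above a set limit, 3 SD over mean compound inhibition, in both replicates, cut at about 43% in these data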;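 further: modified DeaD lifespan yeast strain shifted to restrictive glucose medium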). Particulars: OD615, 48 h, at 10 µM, active compounds read high. An outline of the steps:
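material = engineered S. cerevisiae DeaD strain | buffer or medium = glucose-based CSMM-D restrictive medium | dosing = one concentration, 10 µM final, 0.25% DMSO | schedule = 4 h pre-growth plus 48 h compound exposure, 30 °C | detection = OD615 absorbance reading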

Experiment [3] is described as follows: doxorubicin toxicity protection in MRP-1 cells – H69AR cells, CellTiter-Glo, duplicate, MRP-1 activator project, pilot screen (AID 807).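 Further: compound pretreatment 18-22 h then 72 h combined with doxorubicin; 0% = doxorubicin alone and 100% = vehicle without doxorubicin.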 As to conditions: H69AR viability with doxorubicin, CellTiter-Glo luminescence; at 10 µM; active compounds read high.
Experiment [4] is described as follows: viability of PTEN-null HCT116 cells – cell-based, HCT116 clonal line, CellTiter-Glo, pilot screen (AID 824;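 active means viability at or below 27.92% in each of two runs, the all-compound median minus 4 SD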;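 further: 0% = 20 µM Hyamine control and 100% = vehicle cell control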). As to conditions: HCT116 PTEN-deleted viability, 60 h, at 10 µM, active compounds read low.
Experiment [5] in a line: RAM pathway blockade in budding yeast – dse1pr::URA3 reporter, 5-FOA selection, pilot screen (AID 869;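 active means inhibition over a set limit, the all-compound mean plus 3 SD, in both replicate runs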;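 further: 0% = DMSO wells with no growth and 100% = 10 µM 1-NA-PP1 with full growth; RAM network block rescues cells from 5-FOA so hits raise OD615 growth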). As to conditions: S. cerevisiae dse1pr::URA3 5-FOA growth, OD615, 2 d; at 10 µM; active compounds read high; strain carries analog-sensitive mutant Cbk1 kinase.
Experiment [6] in a line: RAM signaling pathway blockade in yeast – S. cerevisiae, Pdr1DBD-CYC8 efflux-inhibited sensitized strain, primary screen (AID 1298;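 active means RAM network inhibition above 8.4% in each of two replicates, 3 SD over the compound average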;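 further: 0% = DMSO untreated cells without growth and 100% = 10 µM 1-NA-PP1 full growth; higher means more yeast growth rescued from 5-FOA killing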). Particulars: S. cerevisiae cbk1-as DSE1-URA3 strain, 5-FOA growth OD615, 2 d; at 50 µM; active compounds read high.

For `Cc1ccc(S(=O)(=O)N2CCN(C(=O)CCC(=O)N3CCc4ccccc43)CC2)cc1`, the growth inhibition was -2.18% in experiment [1] and -5.78% in experiment [2]. Also, the viability increase in experiment [3] was -1.16%. For the same compound, the viability (in general, a read-out of living cells in per cent, often relative to untreated cells) in experiment [4] was 99.4%. The inhibition (as a rule, the drop in the measured response relative to a control, in per cent) in experiment [5] was -0.03%. For the same compound, the RAM network inhibition in experiment [6] is 2.05%.

For `CCOC(=O)C1CCN(C(=O)c2cn(C)c(=O)c3cc(OC)c(OC)cc23)CC1`, the growth inhibition was -3.38% in experiment [1] and -10.2% in experiment [2]. Also, the viability increase in experiment [3] is -4.21%. For the same compound, the viability in experiment [4] is 98%. In addition, in experiment [5], the inhibition is 1%. Moreover, the RAM network inhibition in experiment [6] was 3.95%.

As for `Cc1ccc(C(C)NC(=O)c2ccco2)cc1C` (stereo not drawn), the figures for the growth inhibition in experiment [1] and in experiment [2] were -7.97% and -4.3%, respectively. In experiment [3], the viability increase was -3.06%. Moreover, the viability in experiment [4] was 98.8%. Further, the inhibition in experiment [5] was 0.75%. In addition, the RAM network inhibition in experiment [6] was -1.23%.

For `O=C(C1CCCN(S(=O)(=O)c2ccc(F)cc2)C1)N(Cc1cccs1)C1CC1` (stereo not drawn), the growth inhibition in experiment [1] is -11.5%; in experiment [2], -6.14%. The viability increase in experiment [3] is -1.34%. Moreover, the viability in experiment [4] was 71.7%. Further, in experiment [5], the inhibition was 2.02%. Also, the RAM network inhibition in experiment [6] was 2.87%.

Take `O=C(CSc1nc2c(c(=O)n1-c1ccc(Br)cc1)SCC2)NCc1ccco1`: the growth inhibition in experiment [1] is -0.48%; in experiment [2], -1.07%. Also, in experiment [3], the viability increase is -3.54%. The viability in experiment [4] was 77.4%. The inhibition in experiment [5] was 0.41%. In experiment [6], the RAM network inhibition is 5.24%.

As to `CCCC(=O)Nc1cccc(C(=O)Nc2nccs2)c1`, the values for the growth inhibition in experiment [1] and in experiment [2] were -9.54% and 0.885%, respectively. For the same compound, in experiment [3], the viability increase was 0.65%. Also, the viability in experiment [4] is 102%. For the same compound, the inhibition in experiment [5] is 0.285%. Besides, the RAM network inhibition in experiment [6] was 0.41%.

Turning to `CCCCn1c(=NC(=O)c2ccco2)c(C(=O)OCC)cc2c(=O)n3ccccc3nc21`, the growth inhibition is 1.16% in experiment [1] and 6.8% in experiment [2]. In addition, the viability increase in experiment [3] was -6.94%. Besides, the viability in experiment [4] was 20.3% (active). In addition, the inhibition in experiment [5] was 0.795%. Besides, in experiment [6], the RAM network inhibition is 1.9%.

On to `Cc1cccc(-n2ncc3c(NCc4ccccc4)ncnc32)c1`, for which the growth inhibition in experiment [1] was 5.07%; in experiment [2], 12.1%. Also, the viability increase in experiment [3] is -5.25%. The viability in experiment [4] is 31.8%. Besides, the inhibition in experiment [5] was 1.38%. Moreover, the RAM network inhibition in experiment [6] is 11.8%.

Consider `CCOC(=O)CNS(=O)(=O)CCN1C(=O)c2ccccc2C1=O`, for which the growth inhibition was -8.36% in experiment [1] and -4.12% in experiment [2]. Besides, the viability increase in experiment [3] was 0.26%. Also, the viability in experiment [4] was 94.3%. The inhibition in experiment [5] is 2.52%. Moreover, the RAM network inhibition in experiment [6] was 0.77%.

Turning to `COc1cccc(OCCOc2cccc(/C=N/n3cnnc3)c2)c1`, the results for the growth inhibition in experiment [1] and in experiment [2] were 6.03% and 21.9%, respectively. Moreover, the viability increase in experiment [3] was -2.71%. For the same compound, the viability in experiment [4] is 95.8%. The inhibition in experiment [5] is 1.62%. Also, the RAM network inhibition in experiment [6] is 0.36%.

On to `COc1ccc(S(=O)(=O)Nc2ccc(S(=O)(=O)N3CCOCC3)cc2)cc1`, for which the growth inhibition in experiment [1] was -3.87%; in experiment [2], -1.83%. In addition, the viability increase in experiment [3] was -1.49%. Moreover, in experiment [4], the viability is 101%. The inhibition in experiment [5] is 1.18%. The RAM network inhibition in experiment [6] is 2.87%.

On to `CCN(CC)S(=O)(=O)c1ccc2oc(C(=O)NCC3COc4ccccc4O3)c(C)c2c1` (stereo not drawn), for which the growth inhibition in experiment [1] is -4.71%; in experiment [2], 1.48%. For the same compound, the viability increase in experiment [3] is -7.27%. Further, the viability in experiment [4] was 56.5%. Also, the inhibition in experiment [5] is 2.5%. In addition, the RAM network inhibition in experiment [6] is 4.96%.

`COCCNS(=O)(=O)c1ccc2c(c1)C(=O)c1cc(S(=O)(=O)NCCOC)ccc1-2`: the growth inhibition in experiment [1] is -1.33%; in experiment [2] it was 0.015%. Also, the viability increase in experiment [3] was -0.81%. In addition, the viability in experiment [4] is 96.4%. Besides, in experiment [5], the inhibition is 2.15%. In addition, in experiment [6], the RAM network inhibition was 3.45%.

Regarding `CCN(CC)C(=O)c1cn(C)c(=O)c2cc(OC)c(OC)cc12`, the results for the growth inhibition in experiment [1] and in experiment [2] were -12.1% and -8.38%, respectively. For the same compound, the viability increase in experiment [3] is -4.4%. For the same compound, the viability in experiment [4] was 98.8%. Moreover, the inhibition in experiment [5] is 0.515%. Also, in experiment [6], the RAM network inhibition was -1.59%.

Turning to `Cc1csc(SCC(=O)c2ccc(S(=O)(=O)N3CCOCC3)cc2)n1`, the growth inhibition in experiment [1] was 0.36%; in experiment [2], 21.8%. In addition, the viability increase in experiment [3] was -3.72%. Besides, in experiment [4], the viability is 98.2%. For the same compound, the inhibition in experiment [5] is 0.265%. Moreover, the RAM network inhibition in experiment [6] is 7.03%.

In the case of `CC(=O)NCCOC(=O)Nc1ccncc1`, the values for the growth inhibition in experiment [1] and in experiment [2] were 4.58% and -5.27%, respectively. Further, the viability increase in experiment [3] was -0.91%. Further, the viability in experiment [4] was 99.1%. Besides, the inhibition in experiment [5] was 1.32%. The RAM network inhibition in experiment [6] was 3.18%.

With `Cc1c(C(=O)NCc2ccc3c(c2)OCO3)oc2ccc(S(=O)(=O)N3CCCC3)cc12`, the growth inhibition in experiment [1] is -2.78%; in experiment [2] it was -4.95%. Further, the viability increase in experiment [3] was -0.63%. The viability in experiment [4] was 66.1%. For the same compound, the inhibition in experiment [5] was 1.78%. In addition, in experiment [6], the RAM network inhibition is 4.67%.

With `CCSc1nc2ccccc2n1CC(=O)N1CCOCC1`, the growth inhibition was -4.23% in experiment [1] and 1.08% in experiment [2]. The viability increase in experiment [3] is -3.2%. For the same compound, the viability in experiment [4] was 92.4%. Also, in experiment [5], the inhibition was 0.915%. Also, in experiment [6], the RAM network inhibition was 0.98%.
